# Screening results deposited in PubChem BioAssay by Broad Institute.
# GSIS activator = GLuc luminescence reporter in INS-1E cells, primary screen for activators of glucose-dependent secretion of insulin. INS-1E GLuc reporter insulin secretion, 2-3 h. activation, % at 16.6 µM. actives 0.61% (n = 370,000). AID 743287;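 active = lowest replicate activation of at least 40%, so every replicate reaches that level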;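 note: 0% = median of neutral control wells and 100% = median of IBMX positive control wells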
# AF4-AF9 inh = MLL-AF4/AF9 protein interaction inhibition. actives 0.47% (n = 350,000). inhibition, % at 10 µM. P42568. AlphaScreen, biotin-AF4 peptide binding to FLAG-AF9;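 active = every replicate reaching a set inhibition limit, whatever the replicate mean, cut at about 25% in these data; inconclusive = mean inhibition reaches that limit but some replicates miss it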;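 note: 0% = plate neutral control median and 100% = total signal loss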
# RAD52 anneal inh = blocks human RAD52 DNA annealing; inhibition, % at 18.7 µM; AID 651710; recombinant RAD52 DNA annealing, FRET fluorescence; actives 0.46% (n = 360,000);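 active = every replicate showing at least 50% inhibition; inconclusive = mean inhibition at least 50% but not in every replicate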
# RAD54 inh = inhibitors of human RAD54 branch migration; actives 0.14% (n = 360,000); AID 602329; Q92698; RAD54 Holliday junction branch migration, FAM/BHQ fluorescence; inhibition, % at 10.4 µM;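 active = mean normalized replicate activity at least 40 and at least half of replicates scoring 40 or more; inconclusive = only one of the two criteria met; inactive = mean below 40 and under half of replicates reaching 40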;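 note: 0% = median of neutral control wells and 100% = median of positive control wells; inhibitors cause a drop in the FAM fluorescence signal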
# Ecoli rRNA inh = selective bacterial rRNA inhibition in E. coli; E. coli WT GFP vs humanized-ribosome RFP mutants, fluorescence, 24 h; active compounds read low; DMSO median 0, no signal -100; GFP signal change (wild-type ribosome), % (test concentration not listed); actives 1.6% (n = 350,000); AID 720706;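 active = significant combined selectivity score with lowered wild-type GFP, culture density cut under 30%, mutant RFP and density less affected; inactive = any of these conditions unmet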
# E-selectin induc = induces E-selectin expression in human endothelial cells; HUVEC E-selectin immunofluorescence imaging; normalized: neutral wells 0, TNF-alpha wells 100; activation, % at 7.58 µM; actives 0.37% (n = 260,000);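 active = mean E-selectin-positive cell signal at least 10% of the positive control, reached in at least 60% of replicates, without over 20% cell loss; inconclusive = no rule given, readout overlaps actives, possibly toxicity-flagged; inactive = the rest, including those meeting only one limit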
# Target sequence (P16581 whole entry, looked up): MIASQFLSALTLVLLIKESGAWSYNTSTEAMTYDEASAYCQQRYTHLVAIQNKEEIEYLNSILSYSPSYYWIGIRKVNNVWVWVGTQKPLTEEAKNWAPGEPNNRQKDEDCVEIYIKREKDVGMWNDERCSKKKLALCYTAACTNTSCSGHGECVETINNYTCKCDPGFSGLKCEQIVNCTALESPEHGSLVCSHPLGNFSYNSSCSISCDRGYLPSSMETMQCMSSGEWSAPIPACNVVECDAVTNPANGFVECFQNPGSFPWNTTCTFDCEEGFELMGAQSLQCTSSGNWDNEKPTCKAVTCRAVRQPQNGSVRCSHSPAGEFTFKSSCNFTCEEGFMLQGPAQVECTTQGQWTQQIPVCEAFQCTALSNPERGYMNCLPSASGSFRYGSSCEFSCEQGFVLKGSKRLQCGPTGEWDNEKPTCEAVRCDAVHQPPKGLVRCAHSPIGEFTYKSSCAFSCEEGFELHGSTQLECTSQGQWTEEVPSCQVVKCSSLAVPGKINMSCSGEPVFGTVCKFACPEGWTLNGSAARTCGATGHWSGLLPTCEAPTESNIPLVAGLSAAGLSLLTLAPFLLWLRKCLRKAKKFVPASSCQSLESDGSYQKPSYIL
#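 System: HUVEC, human umbilical vein endothelial cells; quantity: 3,000 cells/well; buffer or medium: EGM-2 medium, gelatin-coated wells; dosing: single-point compound dose; detection: immunofluorescence imaging; evaluation: % PE-positive cells; benchmarks: TNF-alpha, DMSO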
# * hit, by the source's call; ? = inconclusive; nt = not tested or not shown. Only some compounds are listed: those with a hit (about 2.6% of all), similar ones and a draw of the others.
SMILES,GSIS activator,AF4-AF9 inh,RAD52 anneal inh,RAD54 inh,Ecoli rRNA inh,E-selectin induc
COCC(=O)Nc1ccc2c(c1)OC[C@H](C)N(C(=O)c1cccnc1)C[C@H](C)[C@@H](OC)CN(C)C2=O,10.8,0.2,-14.3,-5.0,2.5,-0.3
CC(C)(C)Nc1scc(-c2ccccc2)[n+]1-c1ccccc1,48.7,28.2*,-6.2,nt,9.0,19.2
Cc1ccc(NC(=O)CSCC(=O)Nc2nnc(C)s2)cc1,47.3*,0.2,-15.0,3.6,11.8,nt
O=C(Nc1ccc(SC(F)F)cc1)c1cccc2nc3ccccc3nc12,82.0*,nt,nt,1.4,nt,nt
CCCn1c(C)cc(C)c(C#N)c1=O,43.4*,nt,nt,nt,nt,nt
COc1ccc(N2CCN(CCCNC(=O)c3cc4sccc4n3C)CC2)cc1,-16.3,28.5*,-18.5,5.3,-14.1,nt
COc1ccc2cc(CN(CC3CCCO3)S(=O)(=O)c3ccccc3Cl)c(=O)[nH]c2c1 (stereo unspecified),-18.8,nt,-7.6,-9.2,-36.1*,nt
Cc1ccc2cc(C)c3nnc(SCC(=O)c4cccs4)n3c2c1C,-3.5,7.6,-13.2,nt,-38.8*,-1.3
O=C(/C=C/c1ccc2c(c1)OCCCO2)c1ccccc1O,-21.6,5.6,-21.1,nt,-33.1*,0.2
Cc1cc(/C=C2/SC(=O)N(CC(=O)N3CCOCC3)C2=O)c(C)n1-c1ccccc1F,51.5*,0.4,-23.6,nt,-8.0,-1.1
CO[C@@H]1CN(C)C(=O)c2cc(NC(=O)Nc3cccc(F)c3)ccc2OC[C@@H](C)N(C(=O)C2CC2)C[C@@H]1C,-16.2,nt,nt,-2.0,-11.3,-0.1
Cc1ccc(-n2sc3cc(F)ccc3c2=O)c(C)c1,206.8*,-11.3,-9.6,3.2,-52.8,nt
COc1cccc(N/C=C/C(=O)c2ccc(Cl)cc2)c1,1.5,-2.0,-61.1,-5.4,4.3,nt
COc1ccnc(N2CCN(c3cccc(C(F)(F)F)c3)CC2)c1C#N,72.7*,nt,nt,-13.0,nt,nt
O=c1cc(-c2ccncc2)oc2c1ccc1ccccc12,46.9*,-0.4,-100.9,-7.6,-5.7,0.0
CN1C(=O)c2cc(NC(=O)C3CCOCC3)ccc2OC[C@H]2O[C@H](CC(=O)NCc3ccc4c(c3)OCO4)CC[C@@H]21,-4.0,2.7,24.2,0.4,2.1,0.2
CO[C@H]1CN(C)C(=O)c2cc(NC(C)=O)ccc2OC[C@H](C)N(C(=O)C2CCOCC2)C[C@H]1C,10.4,1.1,-13.4,-7.6,1.8,0.2
C[C@@H]1CN([C@@H](C)CO)C(=O)c2cc(NC(=O)CCCCCC(=O)Nc3ccccc3N)ccc2O[C@@H]1CN(C)C(=O)Nc1ccccc1,4.0,-11.8,-4.2,7.8,1.4,-0.2
CCCCCCCC(=O)OCC(O)CO (stereo unspecified),25.9,-3.3,6.7,9.4,9.8,1.6
N#Cc1c(N)[nH]c(C(=O)c2ccccc2)c1-c1ccc(Cl)cc1,-11.7,-13.7,-14.6,nt,-44.1*,nt
COc1ccc(/C=C/C(=O)Nc2ccc(-c3nnc4n3CCCCC4)cc2)c(OC)c1,-42.4,16.6,-16.7,nt,-20.2*,-3.0
CC(C)(C)C(=O)c1c(N)[nH]c(C(=O)c2ccccc2)c1-c1ccc(Cl)cc1,-26.2,2.1,-12.7,nt,-33.4,-0.1
Nc1nn(-c2ccccc2)c2ccc([N+](=O)[O-])cc12,34.5,1.3,1.0,6.6,-20.9*,0.6
CCCC(=O)NC(c1cccc([N+](=O)[O-])c1)c1ccc2cccnc2c1O (stereo unspecified),-17.1,34.0*,-30.6,-10.0,-40.8,-0.2
CCOC(=O)c1c(-c2ccccc2)oc2ccc(OC(C)C(=O)O)cc12 (stereo unspecified),11.7,2.3,-8.6,-4.5,-14.2,-0.1
SMILES,GSIS activator,AF4-AF9 inh,RAD52 anneal inh,RAD54 inh,Ecoli rRNA inh,E-selectin induc
CN(C)CCCNC(=O)C[C@H]1CC[C@H]2[C@H](COc3ccc(NC(=O)c4ccc5c(c4)OCO5)cc3C(=O)N2C)O1,3.6,nt,-1.8,8.4,3.8,0.0
O=C(NN=Cc1ccccc1O)c1cccc([N+](=O)[O-])c1,0.5,-1.8,1.2,-3.4,-27.1*,0.3
CC(C)(C)c1ccc(-c2cc(NC(=O)Cc3c[nH]c4ccccc34)ccc2Nc2cccnc2)cc1,57.4*,nt,-79.8,nt,5.3,0.7
C[C@H](CO)N1C[C@H](C)[C@@H](CN(C)Cc2ccc(Oc3ccccc3)cc2)Oc2ccc(NC(=O)Nc3ccc(C(F)(F)F)cc3)cc2CC1=O,10.9,nt,nt,1.2,1.5,35.8*
COc1ccc(NC(=O)N(C)C[C@H]2Oc3ccc(NC(=O)Cc4cn(C)c5ccccc45)cc3C(=O)N([C@H](C)CO)C[C@H]2C)cc1,-14.8,2.2,-17.5,-4.8,1.1,-5.5
Cc1noc(C)c1S(=O)(=O)Nc1ccc2c(c1)CC(=O)N([C@@H](C)CO)C[C@H](C)[C@@H](CN(C)Cc1ccc(C(=O)Nc3ccccc3N)cc1)O2,31.8,-0.5,7.4,nt,-4.3,nt
O=C(O)CN1C(=O)/C(=C\c2ccccc2OCc2ccc(F)cc2)SC1=S,13.6,-0.3,-16.7,12.6,-39.0*,0.0
C=CCOc1ccc(-c2nc3c(c(=O)[nH]c(=O)n3CCCC)n2C)cc1Br,50.5*,-6.1,-6.7,12.9,-21.3,nt
CO[C@H]1CN(C)C(=O)c2cc(NC(=O)C3CC3)ccc2OC[C@@H](C)N(C(=O)C2CCOCC2)C[C@@H]1C,12.3,-8.2,14.8,-1.2,2.7,0.0
Cc1ccc(C)n1-c1nnc(N2CCC(C(=O)NCCCN3CC(C)CC(C)C3)CC2)s1 (stereo unspecified),5.0,11.2,44.2,9.8,16.9,nt
C[C@H](CO)N1C[C@H](C)[C@H](CN(C)Cc2ccc(Oc3ccccc3)cc2)Oc2ccc(N(C)C)cc2CC1=O,-11.9,26.8*,-8.9,3.5,-9.6,6.5
O=C(NC[C@H]1[C@H](c2ccccc2)[C@H](CO)N1Cc1ccccn1)C1CCCC1,10.7,nt,nt,1.3,0.2,0.0
CN1C(=O)/C(=C\c2ccncc2)SC1=Nc1ccccc1,66.7*,nt,nt,nt,nt,nt
Cc1ccc(-n2ncc3c(SCc4ccccn4)ncnc32)c(C)c1,-26.2,-4.1,-6.6,nt,-15.6*,nt
CC(C)Cc1csc(NC(=O)C(C)C)c1C(=O)O,5.3,-2.6,-7.4,-0.6,-0.8,-0.4
O=C(O)CN1C(=O)/C(=C\c2ccccc2OCc2ccccc2)SC1=S,24.6,-4.4,-24.3,6.2,-29.2,1.6
COc1ccc(/C=N/Nc2ncnc3c2[nH]c2ccccc23)c(OC)c1OC,68.4*,nt,nt,-13.1,nt,0.4
Cc1ccc(S(=O)(=O)N2CCCCC2C(=O)N2CCN(C)CC2)cc1 (stereo unspecified),-2.9,nt,nt,2.6,nt,nt
COCC(=O)Nc1ccc2c(c1)C(=O)N(C)[C@H]1CC[C@@H](CC(=O)NCC3CC3)O[C@H]1CO2,7.7,1.0,1.2,-14.1,3.9,0.1
